Measured values: ChEMBL document CHEMBL1649280, “Activity of the novel peptide arminin against multiresistant human pathogens shows the considerable potential of phylogenetically ancient organisms as drug sources” (Antimicrob Agents Chemother, 2009)
The source made the active and inactive calls. The rule behind the calls is not given here.

Tests used:
Staphylococcus aureus [1] = experiment: Antibacterial activity against Staphylococcus aureus ATCC 12600 after 2 hrs; format: functional
Escherichia coli [2] = experiment: Antibacterial activity against Escherichia coli DH5alpha after 2 hrs; format: functional, DH5[alpha]
Priestia megaterium [3] = experiment: Antibacterial activity against Bacillus megaterium ATCC 14581 after 2 hrs; format: functional
Staphylococcus aureus [4] = experiment: Antibacterial activity against methicillin-resistant Staphylococcus aureus ATCC 33393 after 2 hrs; format: functional
Staphylococcus aureus [5] = experiment: Antibacterial activity against methicillin-resistant Staphylococcus aureus ATCC 43300 after 2 hrs; format: functional
Staphylococcus aureus [6] = experiment: Antibacterial activity against methicillin-resistant Staphylococcus aureus 344 after 2 hrs; format: functional
Staphylococcus aureus [7] = experiment: Antibacterial activity against methicillin-resistant Staphylococcus aureus 358 after 2 hrs; format: functional
Enterococcus faecalis = experiment: Antibacterial activity against vancomycin-resistant Enterococcus faecalis ATCC 51299 after 2 hrs; format: functional
Klebsiella pneumoniae [8] = experiment: Antibacterial activity against vancomycin-resistant ESBL-producing Klebsiella pneumoniae ATCC 700603 after 2 hrs; format: functional
Klebsiella pneumoniae [9] = experiment: Antibacterial activity against vancomycin-resistant ESBL-producing Klebsiella pneumoniae GF1 after 2 hrs; format: functional
Klebsiella pneumoniae [10] = experiment: Antibacterial activity against vancomycin-resistant ESBL-producing Klebsiella pneumoniae GF7 after 2 hrs; format: functional
Escherichia coli [11] = experiment: Antibacterial activity against vancomycin-resistant ESBL-producing Escherichia coli E4 after 2 hrs; format: functional
Escherichia coli [12] = experiment: Antibacterial activity against vancomycin-resistant ESBL-producing Escherichia coli E9 after 2 hrs; format: functional
Escherichia coli [13] = experiment: Antibacterial activity against Escherichia coli DH5alpha by microdilution susceptibility assay in presence of 75 mM of sodium chloride; format: functional, DH5[alpha]
Outline: (§1)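 Microdilution susceptibility assay in 10 mM sodium phosphate buffer, pH 7.4, with NaCl at 0, 75, 150 or 200 mM. Activity is expressed relative to the activity in buffer without NaCl, which is set to 1. Values are means with standard deviations of two independent experiments, each run in duplicate.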

Staphylococcus aureus [14] = experiment: Antibacterial activity against Staphylococcus aureus ATCC 12600 by microdilution susceptibility assay in presence of 75 mM of sodium chloride; format: functional; outline: as §1
Priestia megaterium [15] = experiment: Antibacterial activity against Bacillus megaterium ATCC 14581 by microdilution susceptibility assay in presence of 75 mM of sodium chloride; format: functional; outline: as §1
Escherichia coli [16] = experiment: Antibacterial activity against Escherichia coli DH5alpha by microdilution susceptibility assay in presence of 200 mM of sodium chloride; format: functional, organism-based; settings: DH5[alpha]
Outline: (§2)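 Microdilution susceptibility assay in 10 mM sodium phosphate pH 7.4 with 0, 75, 150 or 200 mM NaCl. Activity relative to 0 mM NaCl (set to 1). Mean with standard deviation of two independent experiments, each in duplicate.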

Staphylococcus aureus [17] = experiment: Antibacterial activity against Staphylococcus aureus ATCC 12600 by microdilution susceptibility assay in presence of 200 mM of sodium chloride; format: functional, organism-based; outline: as §2
Priestia megaterium [18] = experiment: Antibacterial activity against Bacillus megaterium ATCC 14581 by microdilution susceptibility assay in presence of 200 mM of sodium chloride; format: functional, organism-based; outline: as §2
[19] = Toxicity in human RBC assessed as hemolysis at 250 uM after 1 hr; format: cell-based; settings: erythrocyte
Outline: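 Human red blood cells were exposed to peptide serially diluted twofold from 250 μM in 50 mM sodium phosphate-150 mM NaCl, pH 7.4, for 1 h. Distilled water gave maximal lysis; buffer with peptide solvent gave spontaneous lysis. Absorbance of diluted supernatants was read at 405 nm. Values are means of two independent experiments, each in duplicate.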

Staphylococcus aureus [20] = experiment: Antibacterial activity against Staphylococcus aureus ATCC 12600 assessed as destruction and detachment of peripheral cell wall at 410 uM after 1.5 hrs by transmission electron microscopy; format: functional, organism-based
Outline: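 S. aureus grown to OD₆₀₀ 0.1, washed twice in 10 mM sodium phosphate pH 7.4 with 1% tryptic soy broth, concentrated to OD₆₀₀ 3.0 (~10⁸ bacteria/ml). Incubated with peptide at 41 or 410 μM for 1.5 h at 37°C with rocking; solvent-only control. CFU plated as growth check. Rest fixed 2 h 1:1 with 10% glutaraldehyde, examined by transmission electron microscopy.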

Staphylococcus aureus [21] = experiment: Antibacterial activity against methicillin-resistant Staphylococcus aureus after 2 hrs
Enterococcus faecium [22] = experiment: Antibacterial activity against vancomycin-resistant Enterococcus faecium 354 after 2 hrs
Enterococcus faecium [23] = experiment: Antibacterial activity against vancomycin-resistant Enterococcus faecium 356 after 2 hrs
Enterococcus faecium [24] = experiment: Antibacterial activity against vancomycin-resistant Enterococcus faecium G70 after 2 hrs
Enterococcus faecium [25] = experiment: Antibacterial activity against vancomycin-resistant Enterococcus faecium G71 after 2 hrs

## H-KPWRFRRAIRRVRWRKVAPYIPFVVKTVGKK-OH
Staphylococcus aureus [1]
  LD90: 0.05 µM
Staphylococcus aureus [1]; Staphylococcus aureus, ATCC 12600, 2 h
  MBC: 0.4 µM
Escherichia coli [2]
  LD90: 0.1 µM
Escherichia coli [2]; Escherichia coli, DH5[alpha], 2 h
  MBC: 0.2 µM
Priestia megaterium [3]
  LD90: 0.01 µM
Priestia megaterium [3]; Priestia megaterium, ATCC 14581, 2 h
  MBC: 0.1 µM
Staphylococcus aureus [4]
  LD90: 0.2 µM
Staphylococcus aureus [4]; Staphylococcus aureus, ATCC 33393, 2 h
  MBC: 0.4 µM
Staphylococcus aureus [5]
  LD90: 0.2 µM
Staphylococcus aureus [5]; Staphylococcus aureus, ATCC 43300, 2 h
  MBC: 0.4 µM
Staphylococcus aureus [6]
  LD90: 0.2 µM
Staphylococcus aureus [6]; Staphylococcus aureus, 344, 2 h
  MBC: 0.8 µM
Staphylococcus aureus [7]
  LD90: 0.2 µM
Staphylococcus aureus [7]; Staphylococcus aureus, 358, 2 h
  MBC: 0.4 µM
Enterococcus faecalis
  LD90: 0.8 µM
Enterococcus faecalis; Enterococcus faecalis, ATCC 51299, 2 h
  MBC: 1.6 µM
Klebsiella pneumoniae [8]
  LD90: 0.2 µM
Klebsiella pneumoniae [8]; Klebsiella pneumoniae, ATCC 700603, 2 h
  MBC: 0.8 µM
Klebsiella pneumoniae [9]
  LD90: 0.2 µM
Klebsiella pneumoniae [9]; Klebsiella pneumoniae, GF1, 2 h
  MBC: 0.4 µM
Klebsiella pneumoniae [10]
  LD90: 0.2 µM
Klebsiella pneumoniae [10]; Klebsiella pneumoniae, GF7, 2 h
  MBC: 0.4 µM
Escherichia coli [11]
  LD90: 0.1 µM
Escherichia coli [11]; Escherichia coli, E4, 2 h
  MBC: 0.4 µM
Escherichia coli [12]
  LD90: 0.05 µM
Escherichia coli [12]; Escherichia coli, E9, 2 h
  MBC: 0.2 µM
Escherichia coli [13]
  fold change (FC): 2
Staphylococcus aureus [14]
  fold change (FC): 4
Priestia megaterium [15]
  fold change (FC): 4
Escherichia coli [16]
  Activity: Active
Staphylococcus aureus [17]
  Activity: Active
Priestia megaterium [18]
  Activity: Active
[19]
  Activity: Non-toxic
Staphylococcus aureus [20]
  Activity: Active
Staphylococcus aureus [21]
  LD90: 0.2 µM
Staphylococcus aureus [21]; Staphylococcus aureus, 2 h
  MBC: 0.8 µM
Enterococcus faecium [22]
  LD90: 0.2 µM
Enterococcus faecium [22]; Enterococcus faecium, 354, 2 h
  MBC: 0.4 µM
Enterococcus faecium [23]
  LD90: 0.2 µM
Enterococcus faecium [23]; Enterococcus faecium, 356, 2 h
  MBC: 0.8 µM
Enterococcus faecium [24]
  LD90: 0.2 µM
Enterococcus faecium [24]; Enterococcus faecium, G70, 2 h
  MBC: 0.4 µM
Enterococcus faecium [25]
  LD90: 0.2 µM
Enterococcus faecium [25]; Enterococcus faecium, G71, 2 h
  MBC: 0.4 µM
